Measurements reported in ChEMBL document CHEMBL1129265, “Synthesis and characterization of pseudopeptide bradykinin B2 receptor antagonists containing the 1,3,8-triazaspiro[4.5]decan-4-one ring system” (J Med Chem, 1996).

Experiments:
B2 bradykinin receptor = target: T1, B2 bradykinin receptor (Homo sapiens, UniProt P30411); assay: Affinity to human Bradykinin receptor B2 in CHO cell membranes determined by displacement of [3H]-NPC 17731
T1 sequence (P30411 whole entry): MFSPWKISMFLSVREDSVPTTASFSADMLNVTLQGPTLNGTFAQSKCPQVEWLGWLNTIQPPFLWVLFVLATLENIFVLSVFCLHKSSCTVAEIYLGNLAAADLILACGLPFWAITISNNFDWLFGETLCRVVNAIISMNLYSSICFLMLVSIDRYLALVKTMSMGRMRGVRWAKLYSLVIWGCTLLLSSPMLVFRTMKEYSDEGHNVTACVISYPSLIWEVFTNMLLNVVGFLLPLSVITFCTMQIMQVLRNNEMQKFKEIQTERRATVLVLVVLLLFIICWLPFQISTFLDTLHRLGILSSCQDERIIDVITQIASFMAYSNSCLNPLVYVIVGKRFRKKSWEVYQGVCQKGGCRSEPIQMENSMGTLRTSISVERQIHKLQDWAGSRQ
Procedure, shortened: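 Membranes from CHO/K cells transfected with human B2 receptor, grown in Ham's F12 with 10% FBS and 500 ug/mL G418. Buffer: 25 mM TES, 1 mM 1,10-phenanthroline, pH 6.8, with bacitracin and 0.1% BSA. Competition versus [3H]NPC-17731, 15 pM final. 1 uM bradykinin defines nonspecific binding. 90 min at 25 °C, then filtration on PEI-soaked GF/B and scintillation counting. n=3.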

Oryctolagus cuniculus = species on record: Oryctolagus cuniculus; assay: Pharmacological profile in bradykinin induced assay in rabbits ([…]); format: functional
Procedure, shortened: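 Male New Zealand white rabbits, 1.5–2.0 kg, acepromazine premedicated, pentobarbital anesthetized. Carotid catheter records mean arterial pressure continuously. Three bolus bradykinin doses (1 ug/kg iv) set baseline. Antagonist in saline is then given iv at rising doses (0.03–1000 ug/kg), each followed after 5 min by a bradykinin bolus. Percent inhibition of hypotension per animal; ED50 by probit; n=4.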

Rattus norvegicus = species on record: Rattus norvegicus; assay: Pharmacological profile in bradykinin induced assay in rats ([…] in rats); format: functional
Procedure, shortened: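 Anesthetized Sprague–Dawley rats, carotid mean arterial pressure, jugular iv dosing, tracheotomy. After 30 min stabilization, three bradykinin injections (12 ug/kg iv, 5 min apart) set baseline hypotension. Test agent is given iv 10–15 min later, followed 5 min after by bradykinin challenge. Successive increasing doses give a cumulative dose–response; ED50 reported, n=4.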

Row | Structure (SMILES) | Ki (B2 bradykinin receptor) [nM] | ED50 (Oryctolagus cuniculus) [mg/kg] | ED50 (Rattus norvegicus) [mg/kg]
1 | CCCN1CN(CC(C)=O)C(=O)C12CCN(C)CC2 | 27 | – | –
2 | CC(=O)CN1CN(CCc2ccccc2)C2(CCN(C)CC2)C1=O | 0.15 | – | –
3 | CC(=O)CN1CN(c2ccccc2)C2(CCN(C)CC2)C1=O | 7.7 | 0.0221 | 0.4
4 | CC(=O)CN1CN(c2ccc(C)cc2)C2(CCN(C)CC2)C1=O | 6.3 | – | –
5 | CC(=O)CN1CN(CC2CCCCC2)C2(CCN(C)CC2)C1=O | 6.8 | – | –
6 | CC(=O)CN1CN(C2CCCCC2)C2(CCN(C)CC2)C1=O | 0.57 | 0.0086 | 0.6
